Results taken from ChEMBL document CHEMBL1811802, “Synthesis and significant cytostatic activity of 7-hetaryl-7-deazaadenosines” (J Med Chem, 2011).

What was measured:
HL-60 = assay: Cytotoxicity against human HL60 cells after 3 days by XTT assay; assay type: functional, cell-based; conditions: HL-60, 72 h
Outline: (§1)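 Suspension-grown cell lines, 3-day compound incubation; viability read by XTT metabolic assay; IC50 averaged from four independent experiments.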

CCRF-CEM = assay: Cytotoxicity against human CCRF-CEM cells after 3 days by XTT assay; assay type: functional, cell-based; conditions: 72 h; outline: as §1
HCT-116 = assay: Cytostatic activity against human HCT116 cells after 5 days by SRB assay; assay type: functional; conditions: HCT-116, 120 h
Outline: (§2)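 Cells seeded per line density, overnight at 37 °C; day-zero plate TCA-fixed. 5-fold serial dilutions added, 5-day incubation; TCA fixation, 0.057% SRB in 1% acetic acid 30 min, dye dissolved in 10 mM Tris pH 10.5, A500. Growth relative to day-zero and untreated; GIC50 from sigmoidal dose–response fit; mean of two independent experiments.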

MT4 = assay: Cytostatic activity against human MT4 cells after 5 days by SRB assay; assay type: functional; conditions: MT4, 120 h
[1] = Cytotoxicity against human HeLaS3 cells after 3 days by XTT assay; assay type: functional, cell-based; conditions: HeLa S3, 72 h; outline: as §1
PC-3 = assay: Cytostatic activity against human PC3 cells after 5 days by SRB assay; assay type: functional; conditions: PC-3, 120 h; outline: as §2
Adenosine kinase = Adenosine kinase (Homo sapiens, UniProt P55263); assay: Inhibition of human ADK using [3H]-adenosine by scintillation counting
[2] = Cytostatic activity against human Hs578 cells after 5 days by SRB assay; assay type: functional; conditions: Hs578, 120 h; outline: as §2
NCI-H23 = assay: Cytostatic activity against human NCI-H23 cells after 5 days by SRB assay; assay type: functional; conditions: NCI-H23, 120 h; outline: as §2
A549 = assay: Cytostatic activity against human A549 cells after 5 days by SRB assay; assay type: functional; conditions: A549, 120 h; outline: as §2
BT-549 [3] = assay: Cytostatic activity against human BT549 cells after 5 days by SRB assay; assay type: functional; conditions: BT-549, 120 h; outline: as §2
DU-145 = assay: Cytostatic activity against human DU145 cells after 5 days by SRB assay; assay type: functional; conditions: DU-145, 120 h; outline: as §2
[4] = Inhibition of RNA polymerase 2 in human HeLaScribe nuclear extracts after 1 hr; conditions: read-out: IC50
Outline: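 HeLaScribe nuclear extract transcription with CMV(+) template DNA, 3 mM MgCl2, 400 μM CTP/GTP/UTP, 25 μM [33P]ATP. Inhibitor preincubated 5 min at 30 °C, then 1 h at 30 °C. Products run on 6% urea–polyacrylamide gel; full-length transcript quantified; IC50 is 50% product decrease.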

SK-OV-3 = assay: Cytotoxicity against human SKOV3 cells after 3 days by MTT assay; assay type: functional, cell-based; conditions: SK-OV-3, 72 h
CT26 = assay: Cytotoxicity against mouse CT26 cells after 3 days by MTT assay; assay type: functional, cell-based; conditions: CT26, 72 h
LNCaP = assay: Cytotoxicity against human LNCAP cells after 3 days by MTT assay; assay type: functional, cell-based; conditions: 72 h
[5] = Cytotoxicity against human MES-SA cells after 3 days by MTT assay; assay type: functional, cell-based; conditions: 72 h
HT-29 = assay: Cytotoxicity against human HT-29 cells after 3 days by MTT assay; assay type: functional, cell-based; conditions: HT-29, 72 h
HPAC = assay: Cytotoxicity against human HPAC cells after 3 days by MTT assay; assay type: functional, cell-based; conditions: 72 h
[6] = Cytotoxicity against mouse P388D1 cells after 3 days by MTT assay; assay type: functional, cell-based; conditions: P388D1, 72 h
BV-173 = assay: Cytotoxicity against human BV173 cells after 3 days by MTT assay; assay type: functional, cell-based; conditions: BV-173, 72 h
[7] = Cytotoxicity against human U87MG cells after 3 days by MTT assay; assay type: functional, cell-based, U-87MG ATCC; conditions: U-87 MG, 72 h
BJ = assay: Cytotoxicity against human BJ cells after 3 days by MTT assay; assay type: cell-based; conditions: 72 h
SK-MEL-2 = assay: Cytotoxicity against human SK-MEL-2 cells after 3 days by MTT assay; assay type: functional, cell-based; conditions: SK-MEL-2, 72 h
K562 [8] = assay: Cytotoxicity against human paclitaxel resistant K562 cells after 3 days by MTT assay; assay type: functional, cell-based; conditions: K562, 72 h
MCF7 = assay: Cytotoxicity against human MCF7 cells after 3 days by MTT assay; assay type: functional, cell-based; conditions: MCF7, 72 h
EL4 = assay: Cytotoxicity against mouse EL4 cells after 3 days by MTT assay; assay type: functional, cell-based; conditions: EL4, 72 h
BT-549 [9] = assay: Cytotoxicity against human BT549 cells after 3 days by MTT assay; assay type: functional, cell-based; conditions: BT-549, 72 h
C6 = assay: Cytotoxicity against rat C6 cells after 3 days by MTT assay; assay type: functional, cell-based; conditions: C6, 72 h
K562 [10] = assay: Cytotoxicity against human K562 cells after 3 days by MTT assay; assay type: functional, cell-based; conditions: K562, 72 h
SK-N-AS = assay: Cytotoxicity against human SK-N-AS cells after 3 days by MTT assay; assay type: functional, cell-based; conditions: 72 h
[11] = Cytotoxicity against human NCI-H146 cells after 3 days by MTT assay; assay type: functional, cell-based; conditions: NCI-H146, 72 h
HeLa = assay: Cytotoxicity against human HeLa cells after 3 days by MTT assay; assay type: functional, cell-based; conditions: 72 h
L1210 = assay: Cytotoxicity against mouse L1210 cells after 3 days by MTT assay; assay type: functional, cell-based; conditions: L1210, 72 h
[12] = Cytotoxicity against human CEM-DNR-bulk cells after 3 days by MTT assay; assay type: functional, cell-based; conditions: 72 h
MDA-MB-231 = assay: Cytotoxicity against human MDA-MB-231 cells after 3 days by MTT assay; assay type: functional, cell-based; conditions: MDA-MB-231, 72 h
HCT-15 = assay: Cytostatic activity against human HCT15 cells after 5 days by SRB assay; assay type: functional; conditions: HCT-15, 120 h; outline: as §2

Chain of Adenosine kinase (P55263 whole entry): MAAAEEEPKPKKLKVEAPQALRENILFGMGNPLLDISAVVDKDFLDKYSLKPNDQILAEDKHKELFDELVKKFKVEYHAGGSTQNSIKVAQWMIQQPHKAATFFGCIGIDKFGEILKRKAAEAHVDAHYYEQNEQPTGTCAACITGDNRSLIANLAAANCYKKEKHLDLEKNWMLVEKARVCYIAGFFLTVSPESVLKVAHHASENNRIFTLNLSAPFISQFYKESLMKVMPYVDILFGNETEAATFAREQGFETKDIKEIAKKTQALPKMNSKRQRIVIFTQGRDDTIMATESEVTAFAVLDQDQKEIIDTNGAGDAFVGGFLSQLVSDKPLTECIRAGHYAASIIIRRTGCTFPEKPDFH

SMILES: Nc1ncnc2c1c(-c1cc[nH]n1)cn2[C@@H]1O[C@H](CO)[C@@H](O)[C@H]1O
- IC50 (HL-60): > 20000 nM
- IC50 (CCRF-CEM): 130 nM
- GI50 (HCT-116): 18 nM
- GI50 (MT4): 18 nM
- IC50 [1]: 690 nM
- GI50 (PC-3): 15 nM
- IC50 (Adenosine kinase): > 10000 nM
- GI50 [2]: 8 nM
- GI50 (NCI-H23): 35 nM

SMILES: Nc1ncnc2c1c(-c1cc3ccccc3o1)cn2[C@@H]1O[C@H](CO)[C@@H](O)[C@H]1O
- GI50 (A549): 7020 nM
- IC50 (HL-60): > 10000 nM
- IC50 (CCRF-CEM): 3950 nM
- GI50 (HCT-116): 3740 nM
- GI50 (MT4): 4800 nM
- IC50 [1]: > 10000 nM
- GI50 (PC-3): 6290 nM
- IC50 (Adenosine kinase): > 10000 nM
- GI50 (BT-549 [3]): > 10000 nM
- GI50 [2]: 6730 nM
- GI50 (NCI-H23): 5400 nM

SMILES: Nc1ncnc2c1c(-c1cccc3ccccc13)cn2[C@@H]1O[C@H](CO)[C@@H](O)[C@H]1O
- GI50 (DU-145): > 10000 nM
- IC50 (HL-60): > 10000 nM
- IC50 (CCRF-CEM): > 10000 nM
- GI50 (HCT-116): > 10000 nM
- IC50 [1]: > 10000 nM
- IC50 (Adenosine kinase): > 10000 nM
- GI50 [2]: > 10000 nM
- GI50 (NCI-H23): > 10000 nM

SMILES: Nc1ncnc2c1c(-c1ncc[nH]1)cn2[C@@H]1O[C@H](CO)[C@@H](O)[C@H]1O
- IC50 (HL-60): 100 nM
- IC50 (CCRF-CEM): 70 nM
- GI50 (HCT-116): 2 nM
- GI50 (MT4): 49 nM
- IC50 [1]: 440 nM
- GI50 (PC-3): 1 nM
- IC50 (Adenosine kinase): > 5000 nM
- GI50 [2]: 1 nM
- GI50 (NCI-H23): 6 nM

SMILES: Nc1ncnc2c1c(-c1ccco1)cn2[C@@H]1O[C@H](COP(=O)(O)OP(=O)(O)OP(=O)(O)O)[C@@H](O)[C@H]1O
- IC50 [4]: 148000 nM

SMILES: Nc1ncnc2c1c(-c1ccoc1)cn2[C@@H]1O[C@H](COP(=O)(O)OP(=O)(O)OP(=O)(O)O)[C@@H](O)[C@H]1O
- IC50 [4]: > 400000 nM

SMILES: Nc1ncnc2c1c(-c1nccs1)cn2[C@@H]1O[C@H](CO)[C@@H](O)[C@H]1O
- IC50 (HL-60): 1610 nM
- IC50 (CCRF-CEM): 20 nM
- GI50 (HCT-116): 93 nM
- GI50 (MT4): 42 nM
- IC50 [1]: 40 nM
- GI50 (PC-3): 42 nM
- GI50 [2]: 15 nM
- GI50 (NCI-H23): 5 nM

SMILES: Nc1ccn([C@@H]2O[C@H](CO)[C@@H](O)C2(F)F)c(=O)n1 [GEMCITABINE]
- IC50 (SK-OV-3): > 10000 nM
- IC50 (CT26): 6 nM
- IC50 (LNCaP): 512 nM
- IC50 [5]: 5 nM
- IC50 (HT-29): 1530 nM
- IC50 (HPAC): 73 nM
- IC50 [6]: 19 nM
- IC50 (BV-173): 1 nM
- IC50 [7]: 1490 nM
- IC50 (BJ): 9880 nM
- IC50 (SK-MEL-2): 7110 nM
- IC50 (K562 [8]): 6 nM
- IC50 (MCF7): 149 nM
- IC50 (EL4): 7 nM
- IC50 (BT-549 [9]): 8 nM
- IC50 (C6): 504 nM
- IC50 (K562 [10]): 718 nM
- IC50 (SK-N-AS): 1100 nM
- IC50 [11]: 2780 nM
- IC50 (HeLa): 4120 nM
- IC50 (L1210): 7 nM
- IC50 [12]: 22 nM
- IC50 (MDA-MB-231): 245 nM

SMILES: Nc1ncnc2c1ccn2[C@@H]1O[C@H](COP(=O)(O)OP(=O)(O)OP(=O)(O)O)[C@@H](O)[C@H]1O [TUBERCIDIN TRIPHOSPHATE]
- IC50 [4]: 93000 nM

SMILES: COc1ccc(-c2cn([C@@H]3O[C@H](CO)[C@@H](O)[C@H]3O)c3ncnc(N)c23)cc1
- GI50 (A549): 701 nM
- GI50 (HCT-15): 544 nM
- GI50 (DU-145): 152 nM
- IC50 (HL-60): > 10000 nM
- IC50 (CCRF-CEM): > 10000 nM
- GI50 (HCT-116): 633 nM
- GI50 (MT4): 4300 nM
- IC50 [1]: > 10000 nM
- GI50 (PC-3): 1110 nM
- IC50 (Adenosine kinase): > 2000 nM
- GI50 [2]: 811 nM
- GI50 (NCI-H23): 856 nM
